Measurements reported in ChEMBL document CHEMBL2146379, “Antimetastatic effect of sulfamate carbonic anhydrase IX inhibitors in breast carcinoma xenografts” (J Med Chem, 2012).
Activity calls are given as the source filed them. The calls are words filed in the database; no cut-off is given here.

Columns and labels:
MDA-MB-231 [1] = assay: Antimetastatic activity against EGFP tagged human MDA-MB-231 cells expressing CA9 assessed as inhibition of cell migration under normoxic condition after 24 hrs by scratch-wound assay; format: functional, cell-based
Summary of the method: (§1)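 Scratch-wound migration in confluent monolayers of RPMI 1640/10% FCS/2 mM glutamine-grown cells (eGFP-tagged MDA-MB-231, WRO, FTC-133; untagged RT112, HCT116). Incubation 24 h in normoxia or anoxia with DMSO or inhibitor at increasing concentrations (3.3, 10, 33 μM tested). Wound closure imaged by fluorescence. n = 3 per concentration per cell line; mean ± SEM, Student's t test.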

MDA-MB-231 [2] = assay: Antimetastatic activity against EGFP tagged human MDA-MB-231 cells expressing CA9 assessed as inhibition of cell migration under anoxic condition after 24 hrs by scratch-wound assay; format: functional, cell-based; summary of the method: as §1
Carbonic anhydrase 9 = Carbonic anhydrase 9 (Homo sapiens, UniProt Q16790); assay: Inhibition of human recombinant transmembrane CA9 preincubated for 15 mins by stopped-flow CO2 hydration method
Summary of the method: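 Stopped-flow CO₂ hydration with in-house recombinant human CA, CO₂ 1.7−17 mM. Inhibitor diluted in water from 0.1 mM stock down to 0.01 nM, preincubated with enzyme 15 min at room temperature. Initial velocity from ≥6 traces of the first 5−10% of reaction, uncatalyzed rate subtracted.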

MDA-MB-231 [3] = assay: Antimetastatic activity against EGFP tagged human MDA-MB-231 cells expressing CA9 assessed as inhibition of cell migration under anoxic condition at 33 uM after 24 hrs by scratch-wound assay; format: functional; conditions: MDA-MB-231, 24 h; summary of the method: as §1
HCT-116 [4] = assay: Antimetastatic activity against human HCT116 cells xenografted in mouse assessed as inhibition of lung metastasis; format: functional
MDA-MB-231 [5] = assay: Antimetastatic activity against EGFP tagged human MDA-MB-231 cells expressing CA9 assessed as inhibition of cell migration under anoxic condition at 10 uM after 24 hrs by scratch-wound assay; format: functional; conditions: MDA-MB-231, 24 h; summary of the method: as §1
MDA-MB-231 [6] = assay: Antimetastatic activity against EGFP tagged human MDA-MB-231 cells expressing CA9 assessed as inhibition of cell migration under anoxic condition at 3.3 uM after 24 hrs by scratch-wound assay; format: functional; conditions: MDA-MB-231, 24 h; summary of the method: as §1
Mus musculus [7] = assay: Toxicity in nu/nu CBA mouse xenografted with EGFP tagged human MDA-MB-231 cells expressing CA9 assessed as signs of intolerance at 10 mg/kg, ip administered 5 days on 2 days off; format: organism-based; set-up: dose 10 mg/kg, route intraperitoneal; conditions: in vivo
Summary of the method: (§2)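 Female nu/nu CBA mice, 10−12 weeks old, 8 per group, injected orthotopically into the fourth inguinal nipple with eGFP-MDA-MB-231 cells (5 × 10⁷ cells/mL in 1:1 serum-free RPMI/Matrigel). From 150 mm³ tumors, dosed 10 mg/kg ip daily (saline, 4% DMSO), 5 days on/2 off. Callipers 3×/week; health checked daily; body weight tracked. Culled at 1000 mm³; lung metastasis by ex vivo clonogenic assay.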

RT-112 = assay: Antimetastatic activity against CA9 deficient human RT112 cells assessed as inhibition of cell migration under anoxic condition at 33 uM after 24 hrs by scratch-wound assay; format: functional, cell-based; summary of the method: as §1
MDA-MB-231 [8] = assay: Antimetastatic activity against EGFP tagged human MDA-MB-231 cells expressing CA9 assessed as inhibition of cell spreading under normoxic condition at 33 uM after 60 mins by phalloidin staining; format: functional, cell-based
HCT-116 [9] = assay: Antimetastatic activity against human HCT116 cells assessed as stimulation of cell migration under anoxic condition at 33 uM after 24 hrs by scratch-wound assay; format: functional; summary of the method: as §1
MDA-MB-231 [10] = assay: Antimetastatic activity against EGFP tagged human MDA-MB-231 cells expressing CA9 xenografted in nu/nu CBA mouse tumor assessed as reduction in metastasic burden in lungs at 10 mg/kg, ip, administered 5 days on 2 days off measured on day 10 by clonogenic assay; format: functional, organism-based; set-up: dose 10 mg/kg; summary of the method: as §2
[11] = Antimetastatic activity against EGFP tagged human WRO cells expressing CA9 assessed as inhibition of cell migration under anoxic condition at 100 uM after 24 hrs by scratch-wound assay; format: functional
MDA-MB-231 [12] = assay: Antimetastatic activity against EGFP tagged human MDA-MB-231 cells expressing CA9 assessed as inhibition of cell spreading under anoxic condition at 33 uM after 60 mins by phalloidin staining; format: functional, cell-based
MDA-MB-231 [13] = assay: Cytotoxicity against EGFP tagged human MDA-MB-231 cells expressing CA9 at 100 uM; format: functional, cell-based
Mus musculus [14] = assay: Toxicity in nu/nu CBA mouse xenografted with EGFP tagged human MDA-MB-231 cells expressing CA9 assessed as change in body weight at 10 mg/kg, ip administered 5 days on 2 days off; format: organism-based; set-up: dose 10 mg/kg, route intraperitoneal; conditions: in vivo; summary of the method: as §2
FTC-133 = assay: Antimetastatic activity against EGFP tagged human FTC-133 cells expressing CA9 assessed as inhibition of cell migration under anoxic condition at 33 uM after 24 hrs by scratch-wound assay; format: functional, cell-based; summary of the method: as §1
MDA-MB-231 [15] = assay: Antitumor activity against EGFP tagged human MDA-MB-231 cells expressing CA9 xenografted in nu/nu CBA mouse assessed as tumor growth inhibition at 10 mg/kg, ip administered 5 days on 2 days off; format: functional, organism-based; set-up: dose 10 mg/kg; summary of the method: as §2

For NS(=O)(=O)Oc1ccc(NC(=O)Nc2ccc(Cl)cc2)cc1, the inhibition (MDA-MB-231 [1]) was “Active” and the inhibition (MDA-MB-231 [2]) was “Active”.
With COc1ccc(NC(=O)Nc2ccc(OS(N)(=O)=O)cc2)cc1 the inhibition (MDA-MB-231 [2]) was “inactive”.
With CN(C)c1ccc(NC(=O)Nc2ccc(OS(N)(=O)=O)cc2)cc1 the Ki (Carbonic anhydrase 9) was 0.009 µM and the inhibition (MDA-MB-231 [2]) was “inactive”.
For NS(=O)(=O)Oc1ccc(NC(=S)Nc2ccc(-c3c4ccc(=O)cc-4oc4cc(O)ccc34)c(C(=O)O)c2)cc1, the inhibition (MDA-MB-231 [2]) was “inactive”.
In the case of NS(=O)(=O)Oc1ccc(NC(=O)Nc2ccc([N+](=O)[O-])cc2)cc1, the inhibition (MDA-MB-231 [1]) is reported as “Active” and the inhibition (MDA-MB-231 [2]) is reported as “Active”.
With NS(=O)(=O)Oc1ccc(NC(=O)Nc2ccc(F)cc2)cc1 the inhibition (MDA-MB-231 [1]) was “Active” and the inhibition (MDA-MB-231 [2]) was “Active”.
For NS(=O)(=O)Oc1ccc(-[n+]2c(-c3ccccc3)cc(-c3ccccc3)cc2-c2ccccc2)cc1, the Ki (Carbonic anhydrase 9) was 0.014 µM and the inhibition (MDA-MB-231 [2]) was “inactive”.
Compound NS(=O)(=O)Oc1ccc(NC(=O)Nc2ccc(Oc3ccccc3)cc2)cc1 has an inhibition at 33 µM (MDA-MB-231 [3]) of 49%.
Compound NS(=O)(=O)Oc1ccc(NC(=O)Nc2c(F)c(F)c(F)c(F)c2F)cc1 has an inhibition at 33 µM (MDA-MB-231 [3]) of 32%.
In the case of Cc1cc(C)cc(NC(=O)Nc2ccc(OS(N)(=O)=O)cc2)c1, the inhibition (HCT-116 [4]) is reported as “inactive”, the inhibition at 33 µM (MDA-MB-231 [3]) is reported as 50% and the inhibition at 10 µM (MDA-MB-231 [5]) is reported as 21%. The inhibition at 3.3 µM (MDA-MB-231 [6]) was 5%, the Activity (Mus musculus [7]) was “Non-toxic” and the inhibition (RT-112) was “inactive”. For the same compound, the inhibition (MDA-MB-231 [8]) was “inactive”, the Activity (HCT-116 [9]) was 44% and the Activity (MDA-MB-231 [10]) was “Active”. The inhibition at 100 µM [11] was 41%, the inhibition (MDA-MB-231 [12]) was “Active” and the Activity (MDA-MB-231 [13]) was “Active”. The Activity (Mus musculus [14]) was “Non-toxic”, the inhibition (FTC-133) was “Active” and the “growth inhibition (GI)” value (MDA-MB-231 [15]) was “inactive”.
